Measurements reported in ChEMBL document CHEMBL1153580, “Synthesis and pharmacological investigation of 3-(substituted 1-phenylethanone)-4-(substituted phenyl)-1, 2, 3, 4-tetrahydropyrimidine-5-carboxylates” (Eur J Med Chem, 2009).

Tests used:
Rattus norvegicus [1] = assay: Antihypertensive activity in Norwegian albino rat assessed as inhibition of DOCA salt-induced diastolic blood pressure at 10 mg/kg, po after 30 mins by invasive carotid artery cannulation method; type: functional; settings: 0.5 h
Summary of the method: (§1)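 Male rats (200–250 g), uninephrectomized and given DOCA s.c. (30–50 mg/kg/week) with 1% NaCl drinking water. Anesthetized with pentobarbital (35 mg/kg i.p.); left carotid artery cannulated and exteriorized. After recovery and a baseline reading, compound given orally by feeding needle. Diastolic pressure recorded via transducer at 15, 30, 60, 120 and 180 min. Mean ± S.E.M.; repeated-measures ANOVA.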

Rattus norvegicus [2] = assay: Antihypertensive activity in Norwegian albino rat assessed as inhibition of DOCA salt-induced systolic blood pressure at 10 mg/kg, po after 300 mins by non-invasive tail-cuff method; type: functional; settings: Artery, 5 h
Summary of the method: (§2)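 Male rats (200–250 g), uninephrectomized under pentobarbital (50 mg/kg i.p.); one week later DOCA s.c. 30–50 mg/kg/week, with 1% w/v NaCl in drinking water. Groups of six, trained in restrainer, tail warmed at 33–34 °C. Compound in 0.5% CMC, 10 mg/kg orally. Systolic pressure read by tail-cuff before dosing and from 1 h after; three readings averaged. ANOVA.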

Rattus norvegicus [3] = assay: Antihypertensive activity in Norwegian albino rat assessed as inhibition of DOCA salt-induced diastolic blood pressure at 10 mg/kg, po after 180 mins by invasive carotid artery cannulation method; type: functional; settings: 3 h; summary of the method: as §1
Rattus norvegicus [4] = assay: Antihypertensive activity in Norwegian albino rat assessed as inhibition of DOCA salt-induced systolic blood pressure at 10 mg/kg, po after 360 mins by non-invasive tail-cuff method; type: functional; settings: Artery, 6 h; summary of the method: as §2
Rattus norvegicus [5] = assay: Antihypertensive activity in Norwegian albino rat assessed as inhibition of DOCA salt-induced systolic blood pressure at 10 mg/kg, po after 15 mins by non-invasive tail-cuff method; type: functional; settings: Artery, 0.25 h
Rattus norvegicus [6] = assay: Antihypertensive activity in Norwegian albino rat assessed as inhibition of DOCA salt-induced diastolic blood pressure at 10 mg/kg, po after 240 mins by invasive carotid artery cannulation method; type: functional; settings: 4 h
Rattus norvegicus [7] = assay: Antihypertensive activity in Norwegian albino rat assessed as inhibition of DOCA salt-induced diastolic blood pressure at 10 mg/kg, po after 120 mins by invasive carotid artery cannulation method; type: functional; settings: 2 h; summary of the method: as §1
Rattus norvegicus [8] = assay: Antihypertensive activity in Norwegian albino rat assessed as inhibition of DOCA salt-induced systolic blood pressure at 10 mg/kg, po after 480 mins by non-invasive tail-cuff method; type: functional; settings: Artery, 8 h; summary of the method: as §2
Rattus norvegicus [9] = assay: Antiinflammatory activity in Norwegian albino rat assessed as inhibition of carrageenan-induced paw edema at 100 mg/kg, po after administered 60 mins prior to carrageenan-challenge measured after 1 hr; type: functional
Summary of the method: (§3)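 Compound given orally as 100 mg/kg suspension in 0.5% CMC. 60 min later, carrageenan injected sub-plantar into the left hind paw. Paw volume measured within 30 s of injection, then at 1–5 h. % inhibition = [1−(Dt/Dc)]×100, where Dt and Dc are mean relative paw-volume changes in test and control. ANOVA.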

Rattus norvegicus [10] = assay: Antihypertensive activity in Norwegian albino rat assessed as inhibition of DOCA salt-induced systolic blood pressure at 10 mg/kg, po after 30 mins by non-invasive tail-cuff method; type: functional; settings: Artery, 0.5 h
Mus musculus = assay: Analgesic activity against acetic acid-induced writhing in Swiss albino mouse assessed as protection at 20 mg/kg, po; type: functional
Summary of the method: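 Swiss albino mice (25–30 g), six per group, habituated 30 min individually in the test cage. Compound in 1% CMC given p.o. at 20 mg/kg. 1 h later, acetic acid injected i.p.; writhes (arching of back, body elongation, hind-limb extension) counted 5–15 min after injection. % inhibition = (n−n′)/n×100, where n and n′ are mean writhes in control and test.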

Rattus norvegicus [11] = assay: Antiinflammatory activity in Norwegian albino rat assessed as inhibition of carrageenan-induced paw edema at 100 mg/kg, po after administered 60 mins prior to carrageenan-challenge measured after 3 hrs; type: functional; summary of the method: as §3
Rattus norvegicus [12] = assay: Gastrointestinal toxicity in albino rat assessed as ulcerogenic index at 50 mg/kg, po; type: organism-based; design: dose 50 mg/kg, route oral; settings: in vivo
Summary of the method: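 Albino rats (150–200 g), six per group, food but not water withheld 24 h. Compound given p.o. at 50 mg/kg; controls received 1% methyl cellulose. Rats fed 17 h, then killed; stomach opened along greater curvature and examined under 4× magnifier. Lesions scored as large (>2 mm), small (1–2 mm) or punctiform (<1 mm). Severity index = treated mean score minus control mean score.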

Rattus norvegicus [13] = assay: Antihypertensive activity in Norwegian albino rat assessed as inhibition of DOCA salt-induced systolic blood pressure at 10 mg/kg, po after 60 mins by non-invasive tail-cuff method; type: functional; settings: Artery, 1 h; summary of the method: as §2
Rattus norvegicus [14] = assay: Antihypertensive activity in Norwegian albino rat assessed as inhibition of DOCA salt-induced diastolic blood pressure at 10 mg/kg, po after 15 mins by invasive carotid artery cannulation method; type: functional; settings: 0.25 h; summary of the method: as §1
Rattus norvegicus [15] = assay: Antihypertensive activity in Norwegian albino rat assessed as inhibition of DOCA salt-induced systolic blood pressure at 10 mg/kg, po after 180 mins by non-invasive tail-cuff method; type: functional; settings: Artery, 3 h; summary of the method: as §2
Rattus norvegicus [16] = assay: Antihypertensive activity in Norwegian albino rat assessed as inhibition of DOCA salt-induced systolic blood pressure at 10 mg/kg, po after 240 mins by non-invasive tail-cuff method; type: functional; settings: Artery, 4 h; summary of the method: as §2
Rattus norvegicus [17] = assay: Antihypertensive activity in Norwegian albino rat assessed as inhibition of DOCA salt-induced diastolic blood pressure at 10 mg/kg, po after 60 mins by invasive carotid artery cannulation method; type: functional; settings: 1 h; summary of the method: as §1
Rattus norvegicus [18] = assay: Antihypertensive activity in Norwegian albino rat assessed as inhibition of DOCA salt-induced systolic blood pressure at 10 mg/kg, po after 420 mins by non-invasive tail-cuff method; type: functional; settings: Artery, 7 h; summary of the method: as §2
Rattus norvegicus [19] = assay: Antiinflammatory activity in Norwegian albino rat assessed as inhibition of carrageenan-induced paw edema at 100 mg/kg, po after administered 60 mins prior to carrageenan-challenge measured after 5 hrs; type: functional; summary of the method: as §3
Rattus norvegicus [20] = assay: Antihypertensive activity in Norwegian albino rat assessed as inhibition of DOCA salt-induced systolic blood pressure at 10 mg/kg, po after 120 mins by non-invasive tail-cuff method; type: functional; settings: Artery, 2 h; summary of the method: as §2

Row | Compound | inhibition in vivo at 10 mg/kg (Rattus norvegicus [1]) | inhibition in vivo at 10 mg/kg (Rattus norvegicus [2]) | inhibition in vivo at 10 mg/kg (Rattus norvegicus [3]) | inhibition in vivo at 10 mg/kg (Rattus norvegicus [4]) | inhibition in vivo at 10 mg/kg (Rattus norvegicus [5]) | inhibition in vivo at 10 mg/kg (Rattus norvegicus [6]) | inhibition in vivo at 10 mg/kg (Rattus norvegicus [7]) | inhibition in vivo at 10 mg/kg (Rattus norvegicus [8]) | inhibition in vivo at 100 mg/kg (Rattus norvegicus [9]) | inhibition in vivo at 10 mg/kg (Rattus norvegicus [10]) | Activity (Mus musculus) | inhibition in vivo at 100 mg/kg (Rattus norvegicus [11]) | UI (Rattus norvegicus [12]) | inhibition in vivo at 10 mg/kg (Rattus norvegicus [13]) | inhibition in vivo at 10 mg/kg (Rattus norvegicus [14]) | inhibition in vivo at 10 mg/kg (Rattus norvegicus [15]) | inhibition in vivo at 10 mg/kg (Rattus norvegicus [16]) | inhibition in vivo at 10 mg/kg (Rattus norvegicus [17]) | inhibition in vivo at 10 mg/kg (Rattus norvegicus [18]) | inhibition in vivo at 100 mg/kg (Rattus norvegicus [19]) | further results
1 | CCOC(=O)C1=C(C)NC(OC)N(CC(=O)c2ccc(OC)cc2)C1c1ccccc1 (stereo unspecified) | 8.97% | 38.3% | 37.8% | 41.6% | 1% | 47.8% | 30.1% | 46.5% | 37.1% | 6.49% | 45.8% | 38.4% | 0.74 | 13.8% | 1.84% | 28% | 36.8% | 23.5% | 45.1% | 42.6% | inhibition in vivo at 10 mg/kg (Rattus norvegicus [20]): 20.5%
2 | CCOC(=O)C1=C(C)NC(OC)N(CC(=O)c2ccc(OC)cc2)C1c1ccc(C)cc1 (stereo unspecified) | 11.5% | 39.6% | 37.6% | 42% | 1.82% | 47.9% | 30% | 46.3% | 38.8% | 11.1% | 43.33% | 39.8% | 0.56 | 14.7% | 3.12% | 28.1% | 36.9% | 22.5% | 44% | 42% | inhibition in vivo at 10 mg/kg (Rattus norvegicus [20]): 24%
3 | CCOC(=O)C1=C(C)NC(OC)N(CC(=O)c2ccc(Cl)cc2)C1c1ccccc1 (stereo unspecified) | 9.99% | 38.2% | 37.8% | 41.5% | 0.7% | 47.8% | 30.1% | 46.5% | 36.6% | 6.49% | 41.66% | 38.4% | 0.45 | 13.8% | 2.35% | 28% | 36.7% | 23% | 45% | 42% | inhibition in vivo at 10 mg/kg (Rattus norvegicus [20]): 20.5%
4 | CCOC(=O)C1=C(C)NC(OC)N(CC(=O)c2ccc(Cl)cc2)C1c1ccc(O)cc1 (stereo unspecified) | 10.3% | 39.6% | 38.3% | 42% | 1% | 47.8% | 30.1% | 45.5% | 36.6% | 6.36% | 45.66% | 38.8% | 0.45 | 15.1% | 1.43% | 28.4% | 36.7% | 22.5% | 44% | 42% | inhibition in vivo at 10 mg/kg (Rattus norvegicus [20]): 23.1%
5 | CCOC(=O)C1=C(C)NC(OC)N(CC(=O)c2ccc(Cl)cc2)C1c1ccc(OC)cc1 (stereo unspecified) | 10.1% | 41.4% | 37.9% | 42.9% | 1.57% | 47.7% | 30.1% | 51.9% | 37.8% | 6.58% | 49.56% | 39.5% | 0.45 | 18.2% | 1.79% | 28% | 36% | 23.5% | 49.4% | 42% | inhibition in vivo at 10 mg/kg (Rattus norvegicus [20]): 23.8%
6 | CCOC(=O)C1=C(C)NC(OC)N(CC(=O)c2ccc(Cl)cc2)C1c1ccc(Cl)cc1 (stereo unspecified) | 8.92% | 37.4% | 38.1% | 39.8% | 0.27% | 46.3% | 30.6% | 44.2% | 39.8% | 6.45% | 37.33% | 41% | 0.2 | 12.7% | 1.84% | 28.2% | 35.5% | 23.3% | 44% | 42% | inhibition in vivo at 10 mg/kg (Rattus norvegicus [20]): 19.6%
